Measured values collected from several papers.
Each line is one published result; the experiments were not run side by side. In brackets after ≈: the same amount, converted by molar mass.
Organism: Klebsiella pneumoniae
Observed: microbial growth

Fc1c(F)c(F)c(F)c(F)c1F  MIC (ATCC13883): > 250 µg/mL
CCCCCCC#Cc1cncc(-c2nnc(Sc3ccc([N+](=O)[O-])cc3[N+](=O)[O-])n2C)c1  MIC: ≥ 20 µg/mL
COC(=O)c1cc(-c2ccc(OC)c(NC(=O)Nc3ccc(Cl)c(Cl)c3)c2)on1  MIC (broth dilution; BAA1705): > 64 µg/mL
CN[C@@H]1[C@H](O)[C@H](NC)[C@H]2O[C@@]3(O)C(=O)C[C@@H](C)O[C@H]3O[C@@H]2[C@H]1O  MIC (broth dilution; ATCC33495): > 200 µg/mL
CCCCCCCCCC(=O)N[C@@H](Cc1c[nH]c2ccccc12)C(=O)N[C@H](CC(N)=O)C(=O)N[C@@H](CC(=O)O)C(=O)N[C@@H]1C(=O)NCC(=O)N[C@@H](CCCN)C(=O)N[C@@H](CC(=O)O)C(=O)N[C@H](C)C(=O)N[C@@H](CC(=O)O)C(=O)NCC(=O)N[C@H](CO)C(=O)N[C@@H]([C@H](C)CC(=O)O)C(=O)N[C@@H](CC(=O)c2ccccc2N)C(=O)O[C@@H]1C  MIC (broth dilution; ATCC10031): > 64 µg/mL
CCCCCCC#Cc1cncc(-c2nnc(SCc3cc([N+](=O)[O-])cc([N+](=O)[O-])c3)n2C)c1  MIC: ≥ 20 µg/mL
COC(=O)c1cc(-c2cccc(NC(=O)Nc3ccccc3C)c2)on1  MIC (broth dilution; BAA1705): > 64 µg/mL
Cc1c(NN=C(C#N)C2=NC(=O)CS2)c(=O)n(-c2ccccc2)n1C  MIC (broth dilution): 0.98 µg/mL (≈ 2.77 µM)
COC(=O)c1cc(-c2cccc(NC(=O)Nc3cccc(C#N)c3)c2)on1  MIC (broth dilution; BAA1705): > 64 µg/mL
Fc1c(F)c(F)c(-c2c(F)c(F)c(F)c(F)c2F)c(F)c1F  MIC (ATCC13883): > 250 µg/mL
